The record followed here is ChEMBL document CHEMBL2311522, “Design, synthesis and biological evaluation of novel aliphatic amido/sulfonamido-quaternary ammonium salts as antitumor agents” (2013).

Active and inactive are the calls of the source. The calls are words filed in the database; no cut-off is given here.

Assay [1] has as its system ACHN. Kind of assay: Growth inhibition of human ACHN cells by SRB assay. The format is functional. In general terms: In SRB staining, fixed cells bind dye roughly in proportion to their protein.
The test system of assay [2] is PC-3. Put plainly: Growth inhibition of human PC3 cells by SRB assay. The assay is classed as functional.
The test system of assay [3] is NCI-H23. Put plainly: Growth inhibition of human NCI-H23 cells by SRB assay. The format is functional.
Assay [4] deals with MDA-MB-231. Kind of assay: Growth inhibition of human MDA-MB-231 cells by SRB assay. The format is functional.
Assay [5] deals with NUGC-3. Kind of assay: Growth inhibition of human NUGC3 cells by SRB assay. The format is functional.
Assay [6] concerns HCT-15. Kind of assay: Growth inhibition of human HCT15 cells by SRB assay. The assay is classed as functional.
The target of assay [7] is Rho-related GTP-binding protein RhoB (Homo sapiens) (UniProt P62745). Kind of assay: Transactivation of RhoB (unknown origin) transfected in human HeLa cells at 5 uM by dual luciferase reporter gene assay. The format is cell-based. The essentials: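 HeLa cells at 75–90% confluency were transiently cotransfected with a pGL2-RhoB-firefly luciferase promoter construct, then exposed to compounds. RhoB promoter activation was read as luciferase activity with a dual-luciferase reporter system. NSC126188 and perifosine, each at the same concentration as the compounds, served as positive controls.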
Sequence of Rho-related GTP-binding protein RhoB (Homo sapiens) (P62745 whole entry): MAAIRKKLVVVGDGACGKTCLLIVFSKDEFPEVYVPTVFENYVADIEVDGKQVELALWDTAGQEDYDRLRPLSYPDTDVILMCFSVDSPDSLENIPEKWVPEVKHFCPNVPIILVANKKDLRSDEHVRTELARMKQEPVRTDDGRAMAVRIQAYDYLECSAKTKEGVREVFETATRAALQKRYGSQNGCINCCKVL
For orientation: In a reporter assay the amount or activity of a reporter protein is the signal.

Consider `CCCCCCCCCCCCCCS(=O)(=O)Nc1ccc([N+](C)(C)C)cc1`, for which the GI50 – broadly, the concentration that inhibits growth by half – in assay [1] is “inactive”. The GI50 in assay [2] was found to be 900 nM; in assay [3], 730 nM; in assay [4] it was 4540 nM; in assay [5], 1740 nM; in assay [6], 3380 nM.

With `CCCCCCCCCCCCCCS(=O)(=O)N1CCC[N+](C)(C)CC1`, the GI50 in assay [1] came out at 1330 nM; in assay [2], 620 nM; in assay [3], 800 nM; in assay [4] it was 830 nM; in assay [5], 250 nM; in assay [6], 380 nM. For the same compound, in assay [7], the result was Active.

`C=CC[N+]1(C)CCCN(C(=O)CCCCCCCCCCCCC)CC1` (stereo not given): the GI50 in assay [1] stood at 440 nM; in assay [2] it was 180 nM; in assay [3], 280 nM; in assay [4], 450 nM; in assay [5] it was 260 nM. Further, in assay [7], the result was Active. Also, the GI50 result in assay [6] is “inactive”.

On to `CCCCCCCCCCCCCCCCCCCC(=O)N1CCC[N+](C)(C)CC1`, for which the GI50 amounted to 2780 nM in assay [1]; 3840 nM in assay [3]; 2220 nM in assay [4]; 360 nM in assay [5]; 990 nM in assay [6]. Further, the outcome in assay [7] was Active. Also, in assay [2], the GI50 entry is “inactive”.

Take `CCCCCCCCCCCCS(=O)(=O)N1CCC[N+](C)(C)CC1`: the concentration for 50% growth inhibition (GI50) in assay [1] was 1160 nM; in assay [2], 380 nM; in assay [3], 960 nM; in assay [4] it was 840 nM; in assay [5] it was 240 nM; in assay [6] it was 960 nM. Moreover, the result in assay [7] was Active.

Consider `CCCCCCCCCCCCCCCC(=O)N1CC[N+](C)(C)CC1`, for which the outcome in assay [7] was Active. Besides, the GI50 in assay [2] was determined as 480 nM; in assay [5] it was 290 nM; in assay [6] it was 580 nM.

Regarding `CCCCCCCCCCCCCCCCCC(=O)N1CCC[N+](C)(C)CC1`, the GI50 was 570 nM in assay [1]; 240 nM in assay [2]; 1160 nM in assay [3]; 670 nM in assay [4]; 260 nM in assay [5]; 400 nM in assay [6].

Turning to `CCCCCCCCCCCCCCCCCC(=O)Nc1ccc([N+](C)(C)C)cc1`, the GI50 in assay [1] stood at 1870 nM; in assay [2] it was 1200 nM; in assay [3], 3290 nM; in assay [4] it was 4340 nM; in assay [5], 410 nM; in assay [6], 1220 nM.

Consider `CCCCCCCCCCCCCC(=O)N1CCC[N+](C)(Cc2cccc([N+](=O)[O-])c2)CC1` (stereo not given), for which the GI50 was 820 nM in assay [1]; 180 nM in assay [2]; 890 nM in assay [3]; 710 nM in assay [4]; 460 nM in assay [5]. For the same compound, the result in assay [7] was Active. Besides, the GI50 entry in assay [6] is “inactive”.

For the compound `CCCCCCCCCCCCCCCC(=O)N1CCC[N+](C)(Cc2cccc(OC(F)(F)F)c2)CC1` (stereo not given), the 50% growth inhibitory concentration (GI50) was determined as 1930 nM in assay [1]; 630 nM in assay [2]; 1450 nM in assay [3]; 1340 nM in assay [4]; 870 nM in assay [5]. In addition, in assay [6], the GI50 entry is “inactive”.

For `CCCCCCCCCCCCCC(=O)N1CCC[N+](C)(CC)CC1` (stereo not given), the GI50 was 1610 nM in assay [1]; 270 nM in assay [2]; 1180 nM in assay [3]; 680 nM in assay [4]; 220 nM in assay [5]; 1860 nM in assay [6]. For the same compound, the result in assay [7] was Active.

As for `CCCCCCCCCCCCCCCCCCCC(=O)Nc1ccc([N+](C)(C)C)cc1`, the GI50 in assay [1] was 1760 nM; in assay [2], 1630 nM; in assay [3], 1930 nM; in assay [4] it was 3680 nM; in assay [5] it was 1280 nM; in assay [6] it was 3020 nM.

Turning to `CCCCCCCCCCCCCC(=O)N1CCC[N+](C)(Cc2ccccc2)CC1` (stereo not given), the 50% growth inhibitory concentration (GI50) in assay [1] came out at 1000 nM; in assay [2] it was 450 nM; in assay [3], 1070 nM; in assay [4], 1160 nM; in assay [5] it was 310 nM. Besides, the outcome in assay [7] was Active. Besides, the GI50 entry in assay [6] was “inactive”.

As to `CCCCCCCCCCCCCCCC(=O)Nc1ccc([N+](C)(C)C)cc1`, the GI50 in assay [1] amounted to 3150 nM; in assay [2], 790 nM; in assay [3] it was 1800 nM; in assay [4], 2830 nM; in assay [5], 700 nM; in assay [6], 2370 nM.

`CCCCCCCCCCCCCCCC(=O)N1CCC[N+](C)(C)CC1`: the concentration for 50% growth inhibition (GI50) was 400 nM in assay [1]; 400 nM in assay [2]; 2380 nM in assay [3]; 940 nM in assay [4]; 210 nM in assay [5]; 930 nM in assay [6]. Moreover, the outcome in assay [7] was Active.

Take `CCCCCCCCCCCCCCCCS(=O)(=O)N1CCC[N+](C)(C)CC1`: the GI50 is 2010 nM in assay [1]; 400 nM in assay [2]; 3400 nM in assay [3]; 590 nM in assay [4]; 380 nM in assay [5]; 770 nM in assay [6]. Moreover, the result in assay [7] was Active.

Regarding `CCCCCCCCCCCCCC(=O)Nc1ccc([N+](C)(C)C)cc1`, the GI50 was found to be 4540 nM in assay [1]; 540 nM in assay [2]; 4140 nM in assay [3]; 3560 nM in assay [4]; 740 nM in assay [5]; 1360 nM in assay [6].

In the case of `CCCCCCCCCCCCCC(=O)N1CCC[N+](C)(Cc2ccc(F)cc2)CC1` (stereo not given), the GI50 turned out to be 1100 nM in assay [1]; 450 nM in assay [2]; 1480 nM in assay [3]; 1480 nM in assay [4]; 940 nM in assay [5]. The GI50 result in assay [6] is “inactive”.

Regarding `CCCCCCCCCCCCCC(=O)N1CCC[N+](C)(C)CC1`, the GI50 stood at 490 nM in assay [1]; 360 nM in assay [2]; 1360 nM in assay [3]; 980 nM in assay [4]; 80 nM in assay [5]; 1700 nM in assay [6]. Also, the result in assay [7] was Active.

`CCCCCCCCCCCCS(=O)(=O)Nc1ccc([N+](C)(C)C)cc1`: the 50% growth inhibitory concentration (GI50) in assay [1] is 4500 nM; in assay [2], 1020 nM; in assay [3] it was 3940 nM; in assay [5] it was 1210 nM. The GI50 entry in assay [4] and in assay [6] was “inactive” in each case.

Take `CCCCCCCCCCCCCCCCCCOP(=O)([O-])OC1CC[N+](C)(C)CC1` [PERIFOSINE]: the results for the GI50 in assay [2] and in assay [5] were 440 nM and 540 nM, respectively.
